Reference: the RNAGym collection of RNA variant scans (doi:10.1126/science.aae0568)
This sample holds only a part of the variants without activity.

B1: tRNA (parent)
chain: GUUCCGUUGGCGUAAUGGUAACGCGUCUCCCUCCUAAGGAGAAGACUGCGGGUUCGAGUCCCGUACGGAACG

Variants of: B1
Assay: yeast fitness relative to wild type (ratio to wild type); higher = fitter; tRNA-Arg(CCU), competitive growth, 37 C, YPD
Summary of the method: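 For this measurement, the tRNA-Arg(CCU) gene was varied by chemical synthesis at a 3% per-site mutation rate across 69 sites, and each variant was placed at the native genomic locus in Saccharomyces cerevisiae. The pooled strains went through a 24-hour competition in YPD at 37°C in six parallel replicates, with amplicons from start and end populations read by 100-nucleotide paired-end sequencing. Darwinian fitness relative to wild type followed from the change in each genotype's frequency. Genotypes needed ≥ 100 starting reads, and estimates < 0.5 were set to 0.5.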
Variant C34U C46A C55G has a yeast fitness of 0.672.
C55G A57C C61A C66U gave a yeast fitness of 0.544.
C55U A57U showed a yeast fitness of 0.634.
U13C C29G A36G G41A showed a yeast fitness of no more than 0.5.
With A21C A69C the yeast fitness was 0.809.
C22U A40G A43U C46G C49G A70G gave a yeast fitness of no more than 0.5.
A15U A42C G48A G50C gave a yeast fitness of no more than 0.5.
Variant U3A C30G A36G C46G has a yeast fitness of no more than 0.5.
For A21G C31A, the yeast fitness was 0.962.
For C30A U35C A36G A42C C60U C61U, the yeast fitness was no more than 0.5.
C27A G39C C46A gave a yeast fitness of no more than 0.5.
With U28G U64C the yeast fitness was 0.864.
C4U A20C C22U U47G G67A A69U showed a yeast fitness of no more than 0.5.
Work on C5A U54A C55G A65C yielded a yeast fitness of no more than 0.5.
In the case of A21G G68C, the yeast fitness is reported as 0.949.
Variant G25C G51A U54A has a yeast fitness of 0.507.
With A20G C30U C46A G63U the yeast fitness was no more than 0.5.
Work on C5G U8A A42C G48C yielded a yeast fitness of no more than 0.5.
With C11U C31U C61U A69U the yeast fitness was no more than 0.5.
Variant U19C C24U C30A has a yeast fitness of 0.631.
For C31G A40G G52C, the yeast fitness was no more than 0.5.
With C24A C33G A40C C55U the yeast fitness was 0.888.
U3A A65C gave a yeast fitness of 0.879.
With A20U G39A A45C A57C G68C the yeast fitness was no more than 0.5.
Work on U2C U7G A40C G51A G67A yielded a yeast fitness of no more than 0.5.
With A20G C31U A42U C46U C66G the yeast fitness was 0.714.
In the case of C5U A20C C29A, the yeast fitness is reported as 0.666.
Work on G25C C60U C61A yielded a yeast fitness of no more than 0.5.
With G23A U28C U59C C60G the yeast fitness was 0.649.
For U8A G25A C29G A37C, the yeast fitness was 0.646.
For C49A A65C, the yeast fitness was 0.686.
With A20U U54C the yeast fitness was 0.758.
For C5U U13G C61U, the yeast fitness was 0.726.
U59A A65U gave a yeast fitness of 0.636.
In the case of G25C C29A G52A, the yeast fitness is reported as 0.505.
G25A C49G showed a yeast fitness of 0.981.
Work on C5G A14U G23C C33A yielded a yeast fitness of no more than 0.5.
With C34A A40C the yeast fitness was 0.747.
Work on G18A U32C A70G yielded a yeast fitness of 0.599.
In the case of G12A A20U U32A C49G G63A A65U, the yeast fitness is reported as 0.535.
With A21C U64A the yeast fitness was 0.799.
With G10C A21C C29A C30G A40C the yeast fitness was no more than 0.5.
With C29U C49U C55A the yeast fitness was no more than 0.5.
Variant U7A A14G C31U G39C A40C A45U G68C has a yeast fitness of 0.555.
In the case of C5U A21G A42U, the yeast fitness is reported as 0.908.
C5U C22A C31U G68C showed a yeast fitness of no more than 0.5.
A20U C31U C66A gave a yeast fitness of no more than 0.5.
With G6C A45G G58A the yeast fitness was 0.607.
Variant U19A U47A G52C has a yeast fitness of no more than 0.5.
Work on U7C A37C A40C A45U A57C A70C yielded a yeast fitness of no more than 0.5.
For A20C C46G A70G, the yeast fitness was 0.668.
With C49G G56A G63A the yeast fitness was 0.584.
In the case of C5G U8A, the yeast fitness is reported as 0.641.
Variant U3C A40U C49A C62A has a yeast fitness of no more than 0.5.
With C11G U13G the yeast fitness was 0.599.
In the case of C29G U35G C60U, the yeast fitness is reported as no more than 0.5.
Variant C27G U28A C30G C31U has a yeast fitness of 0.51.
For U7C C33G A40G, the yeast fitness was no more than 0.5.
With G10C C11U G67A the yeast fitness was no more than 0.5.
G12A A15G A43C gave a yeast fitness of no more than 0.5.
Work on C11U U19G yielded a yeast fitness of 0.962.
With G9A C29U U59A the yeast fitness was 0.561.
For U3C C24G C31U C55A, the yeast fitness was no more than 0.5.
In the case of A36U G38A A65C, the yeast fitness is reported as 0.518.
For C24G G44A C46U U53C C62U, the yeast fitness was no more than 0.5.
A14C A20U C31U G38C U59A gave a yeast fitness of no more than 0.5.
U26C A45G gave a yeast fitness of 0.966.
With G17A C30A the yeast fitness was 0.71.
A40C showed a yeast fitness of 1.
A14G C24G C31U gave a yeast fitness of no more than 0.5.
With G12C C34U C46A the yeast fitness was no more than 0.5.
Variant C24U G39C A70G has a yeast fitness of no more than 0.5.
For C34G A40G U64C, the yeast fitness was 0.578.
U3A U8C A36U U53G gave a yeast fitness of no more than 0.5.
In the case of A20G C27A C31A, the yeast fitness is reported as no more than 0.5.
Work on G9C C27G C46G A65G yielded a yeast fitness of no more than 0.5.
A20U C27G C29A A65G showed a yeast fitness of no more than 0.5.
In the case of U7G U35A C49G C60A, the yeast fitness is reported as no more than 0.5.
Work on U3C A69U yielded a yeast fitness of 1.03.
Variant C31A A36G A57C has a yeast fitness of no more than 0.5.
For U3A G25A U26G, the yeast fitness was 0.535.
U2A A21C C29U G56C showed a yeast fitness of no more than 0.5.
U26G A36G showed a yeast fitness of 0.914.
With G56A G68C the yeast fitness was 0.838.
A15G U26A A45G C60U C62A showed a yeast fitness of 0.562.
Variant G12A A21C U59A G67A has a yeast fitness of no more than 0.5.
With C49U U59C C61U the yeast fitness was 0.618.
Variant C24G A40G C66U has a yeast fitness of 0.515.
With G67A the yeast fitness was 0.951.
G9C A21G C34G showed a yeast fitness of no more than 0.5.
C5A G41A C55A showed a yeast fitness of no more than 0.5.
C11A A42C G51A A69C gave a yeast fitness of no more than 0.5.
C5U C31A A45C showed a yeast fitness of 0.681.
C27G C49U A65C showed a yeast fitness of no more than 0.5.
With C24A A40C A69C the yeast fitness was no more than 0.5.
For A15U A40G G52C C62G, the yeast fitness was no more than 0.5.
G9A A40C gave a yeast fitness of 0.881.
G12C G25A showed a yeast fitness of 0.848.
U2C A21G C33G gave a yeast fitness of no more than 0.5.
Variant C5A C31G U47A has a yeast fitness of 0.745.
U7A C11U A36U A57C gave a yeast fitness of no more than 0.5.
With C5U C11A A21G A70G the yeast fitness was no more than 0.5.
Work on U8A C24G G48C C49U U64A yielded a yeast fitness of no more than 0.5.
U3C C24U gave a yeast fitness of 1.01.
Work on A14U A21C yielded a yeast fitness of 0.705.
With C66G G67C the yeast fitness was 0.733.
G6A C24U C29G C49A gave a yeast fitness of 0.575.
For C4U C30G A36U C66A, the yeast fitness was no more than 0.5.
With G18A U47C C62A the yeast fitness was no more than 0.5.
Work on C33G A57U A70U yielded a yeast fitness of no more than 0.5.
U2G U19A A21G G39C C60G G67C gave a yeast fitness of no more than 0.5.
In the case of C27U A65G, the yeast fitness is reported as 0.975.
In the case of C11G C66A A69U, the yeast fitness is reported as no more than 0.5.
C46A C61U A69G showed a yeast fitness of no more than 0.5.
With C31A A43U U54A the yeast fitness was no more than 0.5.
C5A A37U C66U gave a yeast fitness of no more than 0.5.
Variant G48A G56U G58A has a yeast fitness of no more than 0.5.
Work on C5U C11G A15U U32A U35G C55A C61G yielded a yeast fitness of no more than 0.5.
Work on C5U U8A G18C C29U A45C yielded a yeast fitness of 0.554.
G23A C34A A43U U47C C62G C66A showed a yeast fitness of 0.689.
C22G C27G C29G C34A A43U showed a yeast fitness of no more than 0.5.
Variant A14U U26A C62G has a yeast fitness of no more than 0.5.
Work on U3A C27G U28G A36U A45U C49G yielded a yeast fitness of 0.662.
In the case of U8G G18A G50C A65U, the yeast fitness is reported as 0.513.
U26G G51C showed a yeast fitness of 0.588.
Work on G44C A45G yielded a yeast fitness of 0.958.
Work on A20U G63A yielded a yeast fitness of 0.932.
In the case of G9C G63A, the yeast fitness is reported as 0.72.
With C27U C55A A69C the yeast fitness was 0.573.
A15C U59A C61A gave a yeast fitness of 0.698.
For U2C C4A C34A A43G G52C C61A, the yeast fitness was no more than 0.5.
For C30U A57G, the yeast fitness was 0.709.
With A14G U26A C27G the yeast fitness was no more than 0.5.
For A45C C62U, the yeast fitness was 0.842.
Work on C5U G18C A40G A43C U54A yielded a yeast fitness of 0.72.
Work on U2G C33U C34G U59A yielded a yeast fitness of no more than 0.5.
G41C A65C A70U showed a yeast fitness of 0.641.
In the case of G10C U19A C66U, the yeast fitness is reported as no more than 0.5.
G17C G25A C49A A69U showed a yeast fitness of no more than 0.5.
Variant C11A U26C C29G C31U G48A has a yeast fitness of no more than 0.5.
U19A C34G A57U showed a yeast fitness of no more than 0.5.
With A15C A36U C46G G56A C60A C62G C66A the yeast fitness was no more than 0.5.
Work on C27G G44C yielded a yeast fitness of 0.569.
For C11G A42U C66G G67U, the yeast fitness was no more than 0.5.
Work on C4G G9A C22U C46G G56C yielded a yeast fitness of no more than 0.5.
In the case of G10A G18A, the yeast fitness is reported as no more than 0.5.
G12A C33G A36C G44A gave a yeast fitness of no more than 0.5.
In the case of U13C A15C A20G C22U G25A C27G C30A A57C, the yeast fitness is reported as 0.542.
Work on U7C C22A A45C C46U yielded a yeast fitness of no more than 0.5.
U7C U28C C55U gave a yeast fitness of no more than 0.5.
For C5A C30A A43U A57G, the yeast fitness was no more than 0.5.
For A43C G67A, the yeast fitness was 0.685.
In the case of U19C C31G U53G U54A A57U, the yeast fitness is reported as 0.653.
A36G G56A A69U showed a yeast fitness of 0.718.
U47C C66A gave a yeast fitness of 0.775.
C5U U19A C30A A42C U64C gave a yeast fitness of no more than 0.5.
U7G G23A C29U A36U showed a yeast fitness of no more than 0.5.
Work on C4U G10A A14U C46U yielded a yeast fitness of no more than 0.5.
Work on C4U G18C C31U yielded a yeast fitness of no more than 0.5.
With C11U C22G C62U G68C the yeast fitness was 0.542.
U47C G58C gave a yeast fitness of 0.971.
In the case of U26C C62A, the yeast fitness is reported as 0.762.
For G48A G51C C61G, the yeast fitness was 1.02.
Work on C24G G41A yielded a yeast fitness of 0.619.
With U13G U47G C66U the yeast fitness was no more than 0.5.
Variant U3A A14C A42C U47C has a yeast fitness of no more than 0.5.
With C33A G38C G50A U64C the yeast fitness was no more than 0.5.
